According to ChEMBL document CHEMBL1177778, “One-pot multicomponent synthesis and anti-microbial evaluation of 2'-(indol-3-yl)-2-oxospiro(indoline-3,4'-pyran) derivatives” (2010):

How the values were obtained:
Assay type in all cases: functional
Settings in all cases: for zone of inhibition at 100 µg/mL: read-out: DIZ
[1] = system: Staphylococcus epidermidis; test: Antimicrobial activity against Staphylococcus epidermidis at 100 ug/ml after 24 to 48 hrs by disk diffusion method
Summary of the method: (§1)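 Disc diffusion (cup plate) screen. Organism suspensions were applied to plates and incubated at 36 °C for 24–48 h in a sufficiently humid chamber, after which the zone of inhibition was read. Compounds were dissolved in DMSO as a stock solution and serially diluted to test solutions of 25, 50, 75, 100 and 150 µg/ml.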

Bacillus subtilis = test: Antimicrobial activity against Bacillus subtilis at 100 ug/ml after 24 to 48 hrs by disk diffusion method; summary of the method: as §1
Aspergillus niger = test: Antimicrobial activity against Aspergillus niger at 100 ug/ml after 24 to 48 hrs by disk diffusion method; summary of the method: as §1
Staphylococcus aureus = test: Antimicrobial activity against Staphylococcus aureus at 100 ug/ml after 24 to 48 hrs by disk diffusion method; summary of the method: as §1

| Molecule | zone of inhibition at 100 µg/mL [1] | zone of inhibition at 100 µg/mL (Bacillus subtilis) | zone of inhibition at 100 µg/mL (Aspergillus niger) | zone of inhibition at 100 µg/mL (Staphylococcus aureus) | inhibition zone (IZ) (Aspergillus niger) | inhibition zone (IZ) [1] | inhibition zone (IZ) (Bacillus subtilis) | inhibition zone (IZ) (Staphylococcus aureus) |
| --- | --- | --- | --- | --- | --- | --- | --- | --- |
| CCOC(=O)C1=C(N)OC(c2c(C)[nH]c3ccccc23)=C(C#N)[C@@]12C(=O)c1cccc3cccc2c13 | 16 mm | 18 mm | 26 mm | 20 mm | – | – | – | – |
| CCOC(=O)C1=C(N)OC(c2c[nH]c3ccccc23)=C(C#N)[C@@]12C(=O)N(Cc1ccccc1)c1ccccc12 | 15 mm | 14 mm | 24 mm | 16 mm | – | – | – | – |
| Cc1[nH]c2ccccc2c1C1=C(C#N)[C@@]2(C(=O)c3cccc4cccc2c34)C(C#N)=C(N)O1 | 16 mm | 19 mm | 26 mm | 20 mm | – | – | – | – |
| NYSTATIN | – | – | – | – | 28 mm | – | – | – |
| CCOC(=O)C1=C(N)OC(c2c[nH]c3ccccc23)=C(C#N)[C@@]12C(=O)N(C)c1ccccc12 | 14 mm | 13 mm | 23 mm | 18 mm | – | – | – | – |
| C=CCN1C(=O)[C@@]2(C(C#N)=C(c3c[nH]c4ccccc34)OC(N)=C2C(=O)OCC)c2ccccc21 | 13 mm | 14 mm | 21 mm | 18 mm | – | – | – | – |
| N#CC1=C(N)OC(c2c[nH]c3ccccc23)=C(C#N)[C@@]12C(=O)c1cccc3cccc2c13 | 39 mm | 40 mm | 29 mm | 38 mm | – | – | – | – |
| CN1C(=O)[C@]2(C(C#N)=C(N)OC(c3c[nH]c4ccccc34)=C2C#N)c2ccccc21 | 28 mm | 26 mm | 27 mm | 27 mm | – | – | – | – |
| Cn1cc(C2=C(C#N)[C@@]3(C(=O)c4cccc5cccc3c45)C(C#N)=C(N)O2)c2ccccc21 | 38 mm | 36 mm | 28 mm | 39 mm | – | – | – | – |
| O=C(N[C@H](CO)[C@H](O)c1ccc([N+](=O)[O-])cc1)C(Cl)Cl [CHLORAMPHENICOL] | 31 mm | 32 mm | 25 mm | 29 mm | – | – | – | – |
| N#CC1=C(N)OC(c2c[nH]c3ccccc23)=C(C#N)[C@@]12C(=O)Nc1ccccc12 | 30 mm | 28 mm | 28 mm | 29 mm | – | – | – | – |
| CCOC(=O)CN1C(=O)[C@]2(C(C#N)=C(N)OC(c3c[nH]c4ccccc34)=C2C#N)c2ccccc21 | 25 mm | 26 mm | 25 mm | 24 mm | – | – | – | – |
| CCCCN1C(=O)[C@@]2(C(C#N)=C(c3c[nH]c4ccccc34)OC(N)=C2C(=O)OCC)c2ccccc21 | 14 mm | 17 mm | 27 mm | 16 mm | – | – | – | – |
| GENTAMICIN SULFATE | – | – | – | – | 28 mm | 28 mm | 30 mm | 26 mm |
| CCOC(=O)C1=C(N)OC(c2cn(C)c3ccccc23)=C(C#N)[C@@]12C(=O)c1cccc3cccc2c13 | 18 mm | 18 mm | 22 mm | 19 mm | – | – | – | – |
| CCOC(=O)C1=C(N)OC(c2c[nH]c3ccccc23)=C(C#N)[C@@]12C(=O)Nc1ccccc12 | 18 mm | 19 mm | 23 mm | 18 mm | – | – | – | – |
| N#CC1=C(N)OC(c2c[nH]c3ccccc23)=C(C#N)[C@@]12C(=O)N(Cc1ccccc1)c1ccccc12 | 31 mm | 30 mm | 24 mm | 29 mm | – | – | – | – |
| CCOC(=O)CN1C(=O)[C@@]2(C(C#N)=C(c3c[nH]c4ccccc34)OC(N)=C2C(=O)OCC)c2ccccc21 | 10 mm | 12 mm | 21 mm | 14 mm | – | – | – | – |
| CCOC(=O)C1=C(N)OC(c2c[nH]c3ccccc23)=C(C#N)[C@@]12C(=O)c1cccc3cccc2c13 | 18 mm | 17 mm | 27 mm | 20 mm | – | – | – | – |
| C#CCN1C(=O)[C@]2(C(C#N)=C(N)OC(c3c[nH]c4ccccc34)=C2C#N)c2ccccc21 | 19 mm | 20 mm | 25 mm | 18 mm | – | – | – | – |
| C#CCN1C(=O)[C@@]2(C(C#N)=C(c3c[nH]c4ccccc34)OC(N)=C2C(=O)OCC)c2ccccc21 | 16 mm | 17 mm | 25 mm | 16 mm | – | – | – | – |
